Data published in ChEMBL document CHEMBL3994579, “Synthesis and antibacterial activity of novel 3-O-descladinosylazithromycin derivatives” (2017).
In brackets after ≈: the same amount, converted by molar mass.

How the values were obtained:
Type in all cases: functional
[1] = system: Streptococcus pyogenes; assay: Antibacterial activity against erythromycin-resistant Streptococcus pyogenes R1 clinical isolate by broth microdilution method
[2] = system: Streptococcus pneumoniae; assay: Antibacterial activity against erythromycin-resistant Streptococcus pneumoniae AB11 expressing ermB/mefA genes by broth microdilution method
Procedure, shortened: (§1)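 Broth microdilution per NCCL recommendation, read as minimal inhibitory concentration, run alongside azithromycin and clarithromycin references. Strains: S. pneumoniae B1 (erythromycin-resistant, ermB), A22072 (erythromycin-resistant, mefA), AB11 (erythromycin-resistant, erm and mef); S. aureus ATCC29213 ([…]); S. epidermidis clinical isolate (penicillin-resistant, not characterized).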

[3] = system: Streptococcus pneumoniae; assay: Antibacterial activity against erythromycin-resistant Streptococcus pneumoniae A22072 expressing mefA gene by broth microdilution method; procedure, shortened: as §1
[4] = system: Streptococcus pyogenes; assay: Antibacterial activity against erythromycin-susceptible Streptococcus pyogenes clinical isolate by broth microdilution method
Procedure, shortened: (§2)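 MICs were determined in vitro by broth microdilution following the NCCL-recommended method. Azithromycin and clarithromycin were run alongside as reference antibiotics on the same strain panel.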

[5] = system: Pseudomonas aeruginosa; assay: Antibacterial activity against penicillin-susceptible Pseudomonas aeruginosa ATCC 27853 by broth microdilution method; procedure, shortened: as §2
[6] = system: Staphylococcus epidermidis; assay: Antibacterial activity against penicillin-resistant Staphylococcus epidermidis clinical isolate by broth microdilution method; procedure, shortened: as §1
[7] = system: Bacillus subtilis; assay: Antibacterial activity against erythromycin/penicillin-susceptible Bacillus subtilis ATCC 9372 by broth microdilution method; procedure, shortened: as §2
[8] = system: Streptococcus pneumoniae; assay: Antibacterial activity against erythromycin-resistant Streptococcus pneumoniae B1 expressing ermB gene by broth microdilution method; procedure, shortened: as §1
[9] = system: Escherichia coli; assay: Antibacterial activity against penicillin-susceptible Escherichia coli ATCC 25922 by broth microdilution method; procedure, shortened: as §2
[10] = system: Staphylococcus aureus; assay: Antibacterial activity against erythromycin-susceptible Staphylococcus aureus ATCC 25923 by broth microdilution method; procedure, shortened: as §2
[11] = system: Staphylococcus aureus; assay: Antibacterial activity against […] Staphylococcus aureus ATCC 29213 by broth microdilution method; procedure, shortened: as §1

| Structure (SMILES) | MIC [1] [µg/mL] | MIC [2] [µg/mL] | MIC [3] [µg/mL] | MIC [4] [µg/mL] | MIC [5] [µg/mL] | MIC [6] [µg/mL] | MIC [7] [µg/mL] | MIC [8] [µg/mL] | MIC [9] [µg/mL] | MIC [10] [µg/mL] | MIC [11] [µg/mL] |
| --- | --- | --- | --- | --- | --- | --- | --- | --- | --- | --- | --- |
| CC[C@H]1OC(=O)[C@H](C)[C@@H](O)[C@H](C)[C@@H](O[C@@H]2O[C@H](C)C[C@H](N(C)C)[C@H]2OC(=O)n2ccnc2)[C@](C)(O)C[C@@H](C)CN(C)[C@H](C)[C@H]2OC(=O)O[C@@]21C | 256 (≈ 360 µM) | 32 (≈ 45 µM) | 128 (≈ 180 µM) | 8 (≈ 11.3 µM) | 64 (≈ 90 µM) | 32 (≈ 45 µM) | 128 (≈ 180 µM) | 256 (≈ 360 µM) | 64 (≈ 90 µM) | 64 (≈ 90 µM) | 128 (≈ 180 µM) |
| CC[C@H]1OC(=O)[C@H](C)[C@@H](O)[C@H](C)[C@@H](O[C@@H]2O[C@H](C)C[C@H](N(C)C)[C@H]2OC(=O)Nc2cccc(OC)c2)[C@](C)(O)C[C@@H](C)CN(C)[C@H](C)[C@H]2OC(=O)O[C@@]21C | 128 (≈ 167 µM) | 32 (≈ 41.8 µM) | 16 (≈ 20.9 µM) | 2 (≈ 2.61 µM) | 64 (≈ 83.6 µM) | 64 (≈ 83.6 µM) | 128 (≈ 167 µM) | 128 (≈ 167 µM) | 64 (≈ 83.6 µM) | 32 (≈ 41.8 µM) | 128 (≈ 167 µM) |
| CC[C@H]1OC(=O)[C@H](C)[C@@H](OC(=O)Nc2cccc(C(F)(F)F)c2)[C@H](C)[C@@H](O[C@@H]2O[C@H](C)C[C@H](N(C)C)[C@H]2O)[C@](C)(O)C[C@@H](C)CN(C)[C@H](C)[C@H]2OC(=O)O[C@@]21C | 64 (≈ 79.6 µM) | 8 (≈ 9.95 µM) | 8 (≈ 9.95 µM) | 1 (≈ 1.24 µM) | 128 (≈ 159 µM) | 0.5 (≈ 0.622 µM) | 64 (≈ 79.6 µM) | 32 (≈ 39.8 µM) | 128 (≈ 159 µM) | 16 (≈ 19.9 µM) | 128 (≈ 159 µM) |
| CC[C@H]1OC(=O)[C@H](C)[C@@H](OC(=O)N(C)c2ccccc2)[C@H](C)[C@@H](O[C@@H]2O[C@H](C)C[C@H](N(C)C)[C@H]2O)[C@](C)(O)C[C@@H](C)CN(C)[C@H](C)[C@H]2OC(=O)O[C@@]21C | 64 (≈ 85.3 µM) | 4 (≈ 5.33 µM) | 2 (≈ 2.67 µM) | 0.125 (≈ 0.167 µM) | 64 (≈ 85.3 µM) | 8 (≈ 10.7 µM) | 4 (≈ 5.33 µM) | 64 (≈ 85.3 µM) | 64 (≈ 85.3 µM) | 4 (≈ 5.33 µM) | 64 (≈ 85.3 µM) |
| CC[C@H]1OC(=O)[C@H](C)[C@@H](OC(=O)Nc2cccc(OC)c2)[C@H](C)[C@@H](O[C@@H]2O[C@H](C)C[C@H](N(C)C)[C@H]2OC(C)=O)[C@](C)(O)C[C@@H](C)CN(C)[C@H](C)[C@H]2OC(=O)O[C@@]21C | 128 (≈ 158 µM) | 32 (≈ 39.6 µM) | 16 (≈ 19.8 µM) | 2 (≈ 2.48 µM) | 64 (≈ 79.2 µM) | 32 (≈ 39.6 µM) | 16 (≈ 19.8 µM) | 128 (≈ 158 µM) | 64 (≈ 79.2 µM) | 32 (≈ 39.6 µM) | 64 (≈ 79.2 µM) |
| CC[C@H]1OC(=O)[C@H](C)[C@@H](OC(=O)N(C)c2ccccc2)[C@H](C)[C@@H](O[C@@H]2O[C@H](C)C[C@H](N(C)C)[C@H]2OC(C)=O)[C@](C)(O)C[C@@H](C)CN(C)[C@H](C)[C@H]2OC(=O)O[C@@]21C | – | – | – | – | – | 128 (≈ 162 µM) | – | – | – | – | – |
| CCCCCCNC(=O)O[C@@H]1[C@@H](C)N(C)C[C@H](C)C[C@@](C)(O)[C@H](O[C@@H]2O[C@H](C)C[C@H](N(C)C)[C@H]2O)[C@@H](C)[C@H](OC(=O)Nc2ccccc2)[C@@H](C)C(=O)O[C@H](CC)[C@@]1(C)O | – | – | – | 1 (≈ 1.19 µM) | 64 (≈ 76.5 µM) | – | 4 (≈ 4.78 µM) | – | 64 (≈ 76.5 µM) | 16 (≈ 19.1 µM) | – |
| CC[C@H]1OC(=O)[C@H](C)[C@@H](O[C@H]2C[C@@](C)(OC)[C@@H](O)[C@H](C)O2)[C@H](C)[C@@H](O[C@@H]2O[C@H](C)C[C@H](N(C)C)[C@H]2O)[C@](C)(O)C[C@@H](C)CN(C)[C@H](C)[C@@H](O)[C@]1(C)O [AZITHROMYCIN] | 256 (≈ 342 µM) | 256 (≈ 342 µM) | 4 (≈ 5.34 µM) | 0.03 (≈ 0.0401 µM) | 32 (≈ 42.7 µM) | 0.25 (≈ 0.334 µM) | 1 (≈ 1.34 µM) | 256 (≈ 342 µM) | 64 (≈ 85.4 µM) | 0.25 (≈ 0.334 µM) | 4 (≈ 5.34 µM) |
| CC[C@H]1OC(=O)[C@H](C)[C@@H](OC(=O)Nc2ccccc2F)[C@H](C)[C@@H](O[C@@H]2O[C@H](C)C[C@H](N(C)C)[C@H]2O)[C@](C)(O)C[C@@H](C)CN(C)[C@H](C)[C@H]2OC(=O)O[C@@]21C | 64 (≈ 84.9 µM) | 16 (≈ 21.2 µM) | 16 (≈ 21.2 µM) | 0.5 (≈ 0.663 µM) | 64 (≈ 84.9 µM) | 4 (≈ 5.31 µM) | 32 (≈ 42.4 µM) | 64 (≈ 84.9 µM) | 64 (≈ 84.9 µM) | 8 (≈ 10.6 µM) | 64 (≈ 84.9 µM) |
